In brackets after ≈: the same amount, converted by molar mass. Entries after “also recorded” stand apart in the source; their conditions may differ. Where two headings read alike, the source gives them in different places.
What was measured:
[1] = test system: C. neoformans MTCC4424; assay: Disc diffusion assay, MTCC4424; format: cell-based, Cryptococcus neoformans; conditions: 37°C, 48 h, mean±SD; for Diameter of zone of inhibition: 10 μL of essential oil or active compound per disc
Method in brief: (§1)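 Per CLSI M44-A2, modified. Strains were kept on SDA slants at 4°C and subcultured in SDB before use. 100 µl of cell suspension (1.5 × 10^8 cfu/ml) was spread on SDA. Plates got antifungal drug discs (10–20 µg/disc) or 8 mm paper discs soaked with 10 µl of oil or test compound, then incubated at 37°C for 48 h. Inhibition-zone diameter (mm) was recorded in triplicate as mean ± SD.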

[2] = test system: CN and CN MTCC4424 strains; assay: Checkerboard test, text statements for both test strains; format: cell-based, Cryptococcus neoformans; conditions: for Interaction with fluconazole: checkerboard, CN and CN MTCC4424
[3] = test system: Cryptococcus neoformans test strains (CN and CN MTCC4424); assay: Disc diffusion, text statements for both test strains; format: cell-based; conditions: oils/compounds, against the test strains
Method in brief: as §1

[4] = test system: C. neoformans (clinical isolate CN); assay: Disc diffusion assay, clinical isolate CN; format: cell-based, Cryptococcus neoformans; conditions: 37°C, 48 h, mean±SD; for Diameter of zone of inhibition: 10 μL of essential oil or active compound per disc
Method in brief: as §1

[5] = test system: C. neoformans MTCC4424; assay: Broth microdilution MIC/MFC, MTCC4424; format: cell-based; conditions: Cryptococcus neoformans; for MFC: MTCC4424
[6] = Cytotoxicity; format: cell-based; conditions: red blood cell suspension (4% RBC from defibrinated blood), pH 7
[7] = test system: C. neoformans (clinical isolate CN); assay: Broth microdilution MIC/MFC, clinical isolate CN; format: cell-based; conditions: Cryptococcus neoformans
[8] = test system: Cryptococcus neoformans test strains (CN and CN MTCC4424); assay: Broth microdilution, text statements for both test strains; format: cell-based
[9] = test system: C. neoformans MTCC4424; assay: Checkerboard microtiter test with fluconazole, MTCC4424; format: cell-based, Cryptococcus neoformans; conditions: for MIC: Cryptococcus neoformans, MTCC4424, 48 h, read-out: MIC of agent alone
[10] = test system: C. neoformans CN; assay: Checkerboard microtiter test with fluconazole, CN; format: cell-based, Cryptococcus neoformans; conditions: for MIC: Cryptococcus neoformans, 48 h, read-out: MIC of agent alone; for Lowering of own MIC: in combination with fluconazole, against CN
[11] = test system: red blood cell (RBC); assay: Cytotoxicity; format: cell-based; conditions: 0.1% (v/v) Triton X-100
[12] = Cryptococcus neoformans, MTCC4424, read-out: MIC, oils/compounds, against the test strains
[13] = oils/compounds, against the test strains
[14] = CD-FLC combination (cinnamaldehyde + fluconazole)
[15] = EL-FLC combination (eugenol + fluconazole)

CC(C)=CCCC(C)=CC=O (mixture of isomers) [CT, Citral]
Diameter of zone of inhibition [1]: 22.66±1.24 mm
Reduction of MICs in combination with fluconazole [2]: up to 8 fold
Interaction with fluconazole [2]: less synergistic; also recorded: synergy
zone of inhibition [3]: > 15 mm
Diameter of zone of inhibition [4]: 25.33±2.05 mm
MIC ([5]; MTCC4424, 24 h): 1600 µg/mL
hemolysis at 2 h, 25 μg/mL [6]: 1.78 ± 0.16%
hemolysis at 2 h, 50 μg/mL [6]: 2.86 ± 0.15%
hemolysis at 2 h, 100 μg/mL [6]: 3.8 ± 0.18%
hemolysis at 2 h, 200 μg/mL [6]: 4.29 ± 0.12%
hemolysis at 2 h, 400 μg/mL [6]: 4.51 ± 0.13%
hemolysis at 2 h, 800 μg/mL [6]: 5.98 ± 0.21%
hemolysis at 2 h, 1600 μg/mL [6]: 6.96 ± 0.1%
hemolysis at 2 h, 3200 μg/mL [6]: 17.6 ± 1.04%
MIC ([7]; 24 h): 800 µg/mL
MIC [8, 12]: 400 to 1600 µg/mL
MIC [8, 13]: 400 to 1600 µg/mL

O=C/C=C/c1ccccc1 [CD, Cinnamaldehyde]
Diameter of zone of inhibition [1]: 45.66±2.49 mm
Reduction of MICs in combination with fluconazole [2]: up to 32 fold
Interaction with fluconazole [2]: synergistic interaction
zone of inhibition [3]: > 15 mm
MIC of agent in combination [9, 14]: 12.50 µg/mL
MIC [9]: 100 µg/mL
MIC of agent in combination [10, 14]: 12.50 µg/mL
MIC [10]: 100 µg/mL
Lowering of own MIC [10]: 8 folds
Diameter of zone of inhibition [4]: 48.33±3.39 mm
MIC ([5]; MTCC4424, 24 h): 100 µg/mL (≈ 757 µM)
hemolysis at 2 h, 25 μg/mL [6]: 1.84 ± 0.19%
hemolysis at 2 h, 50 μg/mL [6]: 2.87 ± 0.07%
hemolysis at 2 h, 100 μg/mL [6]: 3.39 ± 0.12%
hemolysis at 2 h, 200 μg/mL [6]: 3.96 ± 0.05%
hemolysis at 2 h, 400 μg/mL [6]: 4.4 ± 0.17%
hemolysis at 2 h, 800 μg/mL [6]: 5.06 ± 0.2%
hemolysis at 2 h, 1600 μg/mL [6]: 6.22 ± 0.19%
hemolysis at 2 h, 3200 μg/mL [6]: 18.1 ± 0.4%
MIC ([7]; 24 h): 100 µg/mL (≈ 757 µM)
MIC [8, 12]: 100 µg/mL (≈ 757 µM)
MIC [8, 13]: 100 to 200 µg/mL

C=CCc1ccc(O)c(OC)c1 [EL, Eugenol]
Diameter of zone of inhibition [1]: 40.33±1.69 mm
Reduction of MICs in combination with fluconazole [2]: up to 32 fold
Interaction with fluconazole [2]: synergistic interaction
zone of inhibition [3]: > 15 mm
MIC [9]: 200 µg/mL
MIC of agent in combination [9, 15]: 12.50 µg/mL
MIC [10]: 200 µg/mL
MIC of agent in combination [10, 15]: 12.50 µg/mL
FICI ([10]; combination with fluconazole): 0.187
Lowering of own MIC [10]: 8 folds
Diameter of zone of inhibition [4]: 22.66±1.24 mm
MIC ([5]; MTCC4424, 24 h): 200 µg/mL (≈ 1220 µM)
hemolysis at 2 h, 25 μg/mL [6]: 1.65 ± 0.14%
hemolysis at 2 h, 50 μg/mL [6]: 1.98 ± 0.09%
hemolysis at 2 h, 100 μg/mL [6]: 3.02 ± 0.08%
hemolysis at 2 h, 200 μg/mL [6]: 3.72 ± 0.16%
hemolysis at 2 h, 400 μg/mL [6]: 4.26 ± 0.16%
hemolysis at 2 h, 800 μg/mL [6]: 4.78 ± 0.25%
hemolysis at 2 h, 1600 μg/mL [6]: 5.6 ± 0.63%
hemolysis at 2 h, 3200 μg/mL [6]: 19 ± 0.3%
MIC ([7]; 24 h): 200 µg/mL (≈ 1220 µM)
MIC [8, 12]: 200 µg/mL (≈ 1220 µM)
MIC [8, 13]: 100 to 200 µg/mL

OC(Cn1cncn1)(Cn1cncn1)c1ccc(F)cc1F [FLC, Fluconazole, reference compound]
Diameter of the zone of inhibition ([1]; antifungal drugs 10 μg/disc): 14.33±1.24 mm
Reduction of MICs in combination with fluconazole [2]: up to 32 fold
MIC of agent in combination [9, 14]: 1 µg/mL
MIC [9]: 8 µg/mL
MIC of agent in combination [9, 15]: 1 µg/mL
MIC of agent in combination [10, 14]: 8 µg/mL
MIC [10]: 128 µg/mL
MIC of agent in combination [10, 15]: 8 µg/mL
MFC [5]: 32 µg/mL (≈ 104 µM)
MIC ([5]; MTCC4424, 48 h): 8 µg/mL (≈ 26.1 µM)
MFC [7]: 256 µg/mL (≈ 836 µM)
MIC ([7]; 48 h): 128 µg/mL (≈ 418 µM)

CC(C)=CCC/C(C)=C/CO [GR, Geraniol]
Diameter of zone of inhibition [1]: 19.33±1.24 mm
Reduction of MICs in combination with fluconazole [2]: up to 8 fold
Interaction with fluconazole [2]: synergy
zone of inhibition [3]: > 15 mm
Diameter of zone of inhibition [4]: 19.33±1.24 mm
MIC ([5]; MTCC4424, 24 h): 800 µg/mL (≈ 5190 µM)
hemolysis at 2 h, 25 μg/mL [6]: 1.33 ± 0.17%
hemolysis at 2 h, 50 μg/mL [6]: 2.16 ± 0.25%
hemolysis at 2 h, 100 μg/mL [6]: 2.31 ± 0.26%
hemolysis at 2 h, 200 μg/mL [6]: 2.87 ± 0.23%
hemolysis at 2 h, 400 μg/mL [6]: 3.36 ± 0.18%
hemolysis at 2 h, 800 μg/mL [6]: 3.85 ± 0.11%
hemolysis at 2 h, 1600 μg/mL [6]: 4.74 ± 0.34%
hemolysis at 2 h, 3200 μg/mL [6]: 14.3 ± 0.23%
MIC ([7]; 24 h): 400 µg/mL (≈ 2590 µM)
MIC [8, 12]: 400 to 1600 µg/mL (≈ 2590 to 10400 µM)
MIC [8, 13]: 400 to 1600 µg/mL

CCC(C)n1ncn(-c2ccc(N3CCN(c4ccc(OCC5COC(Cn6cncn6)(c6ccc(Cl)cc6Cl)O5)cc4)CC3)cc2)c1=O (stereo not drawn) [ITC, Itraconazole]
MFC [5]: 256 µg/mL (≈ 363 µM)
MIC ([5]; MTCC4424, 48 h): 128 µg/mL (≈ 181 µM)
MFC [7]: 128 µg/mL (≈ 181 µM)
MIC ([7]; 48 h): 64 µg/mL (≈ 90.7 µM)
MIC range (resistance to azoles) ([8]; antifungal drugs, both test strains): 64 to 256 µg/mL

CC(=O)N1CCN(c2ccc(OCC3COC(Cn4ccnc4)(c4ccc(Cl)cc4Cl)O3)cc2)CC1 (stereo not drawn) [KTC, Ketoconazole]
Diameter of the zone of inhibition ([4]; antifungal drugs 10 μg/disc): 19.33±1.24 mm
MFC [5]: 128 µg/mL (≈ 241 µM)
MIC ([5]; MTCC4424, 48 h): 64 µg/mL (≈ 120 µM)
MFC [7]: 0.5 µg/mL (≈ 0.941 µM)
MIC ([7]; 48 h): 0.25 µg/mL (≈ 0.47 µM)

Triton X-100 [reference compound]
hemolysis (positive control) [11]: 100%

From article PMC11364305 (Annals of African Medicine, 2024)
